# Laboratory results published in ChEMBL document CHEMBL4831478, “Bispecific Estrogen Receptor α Degraders Incorporating Novel Binders Identified Using DNA-Encoded Chemical Library Screening” (J Med Chem, 2021).
# Columns and labels:
# Estrogen receptor [1] = biological target: T1, Estrogen receptor (Homo sapiens, UniProt P03372); assay: Binding affinity to recombinant His-tagged ERalpha LBD (307 to 554 residue) (unknown origin) expressed in Escherichia coli preincubated for 15 mins followed by ligand addition and measured after 1 hr by fluorescent polarization assay
# T1 sequence (P03372 whole entry): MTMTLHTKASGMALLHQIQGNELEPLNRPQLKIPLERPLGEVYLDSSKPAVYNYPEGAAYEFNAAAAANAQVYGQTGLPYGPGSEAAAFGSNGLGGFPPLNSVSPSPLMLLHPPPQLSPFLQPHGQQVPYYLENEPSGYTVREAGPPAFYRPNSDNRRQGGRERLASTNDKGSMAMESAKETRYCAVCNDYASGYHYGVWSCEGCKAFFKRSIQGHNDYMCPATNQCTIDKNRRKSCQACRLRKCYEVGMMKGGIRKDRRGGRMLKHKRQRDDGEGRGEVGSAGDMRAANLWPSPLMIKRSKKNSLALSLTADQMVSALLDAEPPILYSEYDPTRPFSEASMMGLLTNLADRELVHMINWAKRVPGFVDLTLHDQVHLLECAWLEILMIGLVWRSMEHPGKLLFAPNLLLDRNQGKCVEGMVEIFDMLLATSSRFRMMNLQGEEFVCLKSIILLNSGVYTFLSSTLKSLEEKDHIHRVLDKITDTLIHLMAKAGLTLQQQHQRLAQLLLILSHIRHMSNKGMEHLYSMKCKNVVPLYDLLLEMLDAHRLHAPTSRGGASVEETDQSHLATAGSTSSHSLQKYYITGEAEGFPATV
# In short: (§1)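 ERα LBD (aa 307–554), WT or D538G, S463P, Y537S, with N-terminal Avi-Tev-His tag, expressed in E. coli T7 Express (20 °C, 12 h, IPTG). Purified by Ni-NTA then size exclusion. Compound preincubated with protein 15 min, fluorescent ligand added, 1 h at room temperature. FP read ex 485/em 535 nm; duplicate runs averaged.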
# MCF7 [2] = assay: Antiproliferative activity against human MCF7 cells assessed as growth inhibition preincubated with estradiol for 30 mins followed by compound addition and measured after 72 hrs by CellTiter-Glo assay; format: functional
# MCF7 [3] = assay: Antiproliferative activity against human MCF7 cells assessed as growth inhibition preincubated with estradiol for 30 mins followed by compound addition and measured after 7 days by CellTiter-Glo assay; format: functional; settings: MCF7, 168 h, time 7 day
# In short: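 MCF7 cells seeded in hormone-deprived media for 72 h. All wells except minimum-signal controls received 0.1 nM estradiol for 30 min, then compound in a 10-point dose series. Incubated 7 days at 37 °C, 5% CO2; ATP content read by CellTiter-Glo 2.0. Duplicate runs averaged.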
# Estrogen receptor [4] = biological target: T1, Estrogen receptor; assay: Induction of ERalpha degradation in human MCF7 cells assessed as decrease in ERalpha protein expression incubated for 48 hrs under hormone-deprived medium by Western blot analysis; format: cell-based
# In short: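 In-cell western: MCF7 seeded in hormone-deprived media for 72 h, then 10-point dose series in the same media for 48 h. Minimum-signal control compound at 1 μM. Cells fixed (4% formaldehyde), permeabilized (0.1% Triton X-100), blocked (3% fish gelatin), stained for ERα and α-tubulin, imaged; ERα normalized to tubulin.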
# [5] = biological target: T2, Estrogen receptor (Homo sapiens) (UniProt P03372); assay: Induction of ERalpha degradation in human MCF7 cells assessed as degradation maximum incubated for 48 hrs under starved CSS media condition by Western blot analysis relative to control; format: cell-based
# T2 sequence (whole entry): T1 sequence (P03372 whole entry)
# In short: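 MCF7 cells in hormone-deprived media (agonist mode) or full-serum media (antagonist mode) were treated with 1 μM compound over a 48 h time course. Cells were lysed and ERα was detected by western blot, with tubulin as the normalizer.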
# MCF7 [6] = assay: Antitumor activity against human MCF7 cells xenografted in CD1 mouse assessed as tumor growth inhibition at 3 mg/kg, sc administered once daily for 28 days by caliper method; settings: 672 h, read-out: TGI
# [7] = Toxicity in CD1 mouse xenografted with human MCF7 cells assessed as change in body weight at 3 mg/mouse, sc administered once weekly for 28 days; settings: in vivo, 672 h
# Estrogen receptor [8] = biological target: Estrogen receptor (Homo sapiens, UniProt P03372, Y537S); assay: Binding affinity to ERalpha Y537S mutant (unknown origin) expressed in Escherichia coli preincubated for 15 mins followed by ligand addition and measured after 1 hr by fluorescent polarization assay; in short: as §1
# Estrogen receptor [9] = biological target: Estrogen receptor (Homo sapiens, UniProt P03372, S463P); assay: Binding affinity to ERalpha S463P mutant (unknown origin) expressed in Escherichia coli preincubated for 15 mins followed by ligand addition and measured after 1 hr by fluorescent polarization assay; in short: as §1
# Estrogen receptor [10] = biological target: Estrogen receptor (Homo sapiens, UniProt P03372, D538G); assay: Binding affinity to ERalpha D538G mutant (unknown origin) expressed in Escherichia coli preincubated for 15 mins followed by ligand addition and measured after 1 hr by fluorescent polarization assay; in short: as §1
# Estrogen receptor [11] = biological target: T1, Estrogen receptor; assay: Induction of ERalpha degradation in human MCF7 cells assessed as decrease in ERalpha protein expression incubated for 48 hrs by Western blot analysis; format: cell-based
# [12] = Solubility of compound; format: physicochemical
# [13] = Apparent permeability of compound across apical to basolateral side in MDCK cells; format: ADME, cell-based, Canis lupus familiaris; settings: dog
# [14] = Plasma protein binding in human; format: ADME, cell-free; settings: read-out: PPB
# [15] = Microsomal stability in human liver microsomes assessed as intrinsic clearance measured upto 60 mins; format: ADME, Microsome; settings: read-out: CLH
# In short: (§2)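 Compounds at 2 μM final incubated with pooled human or male mouse liver microsomes. Percent remaining measured at 0, 15, 30, 45 and 60 min and used to calculate in vitro half-life.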
# [16] = Microsomal stability in mouse liver microsomes assessed as intrinsic clearance measured upto 60 mins; format: ADME, Microsome; settings: read-out: CLH; in short: as §2
# [17] = Clearance in CD1 mouse at 0.3 mg/kg, iv administered as cassette dosing […]; format: ADME, organism-based; settings: in vivo
# [18] = Volume of distribution at steady state in CD1 mouse at 0.3 mg/kg, iv administered as cassette dosing […]; format: ADME, organism-based; settings: in vivo, read-out: Vdss
# [19] = Half life in CD1 mouse at 0.3 mg/kg, iv administered as cassette dosing […]; format: ADME, organism-based; settings: in vivo
# [20] = Cmax in CD1 mouse at 10 mg/kg, sc administered as single dose […]; format: ADME, organism-based; parameters: route subcutaneous, dose 10 mg/kg; settings: in vivo
# [21] = AUCinfinity in CD1 mouse at 10 mg/kg, sc administered as single dose […]; format: ADME, organism-based; parameters: route subcutaneous, dose 10 mg/kg; settings: in vivo
# [22] = Half life in CD1 mouse at 10 mg/kg, sc administered as single dose […]; format: ADME, organism-based; settings: in vivo
# [23] = Bioavailability in CD1 mouse at 10 mg/kg, sc administered as single dose […]; format: ADME, organism-based; settings: in vivo
# Estrogen receptor [24] = biological target: T1, Estrogen receptor; assay: Induction of ERalpha degradation in human MCF7 cells assessed as decrease in ERalpha protein expression incubated for 24 hrs by Western blot analysis; format: cell-based
# MCF7 [25] = assay: Antiproliferative activity against human MCF7 cells assessed as growth inhibition preincubated with estradiol for 30 mins followed by compound addition and measured after 7 days by CellTiter-Glo assay; settings: MCF7, 7 days
# Estrogen receptor (Homo sapiens, UniProt P03372, Y537S), sequence (P03372 whole entry Y537S): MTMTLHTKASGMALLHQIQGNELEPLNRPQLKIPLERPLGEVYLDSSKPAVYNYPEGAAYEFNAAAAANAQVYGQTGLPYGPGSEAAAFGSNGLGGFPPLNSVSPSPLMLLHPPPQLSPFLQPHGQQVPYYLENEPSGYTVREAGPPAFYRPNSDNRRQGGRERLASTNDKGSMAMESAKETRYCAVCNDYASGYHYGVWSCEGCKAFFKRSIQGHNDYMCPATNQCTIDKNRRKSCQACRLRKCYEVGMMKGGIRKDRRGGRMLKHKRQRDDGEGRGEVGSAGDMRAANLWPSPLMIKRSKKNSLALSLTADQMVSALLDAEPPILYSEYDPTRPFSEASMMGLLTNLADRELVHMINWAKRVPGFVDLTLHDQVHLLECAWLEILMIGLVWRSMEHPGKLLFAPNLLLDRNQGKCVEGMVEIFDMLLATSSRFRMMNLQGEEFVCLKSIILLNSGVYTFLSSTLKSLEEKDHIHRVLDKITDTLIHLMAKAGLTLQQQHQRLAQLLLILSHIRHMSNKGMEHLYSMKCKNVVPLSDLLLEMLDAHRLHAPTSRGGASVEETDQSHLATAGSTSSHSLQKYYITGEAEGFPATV
# Estrogen receptor (Homo sapiens, UniProt P03372, D538G), sequence (P03372 whole entry D538G): as the sequence (P03372 whole entry Y537S) above, with S537Y, D538G counted along it
# Estrogen receptor (Homo sapiens, UniProt P03372, S463P), sequence (P03372 whole entry S463P): as the sequence (P03372 whole entry Y537S) above, with S463P, S537Y counted along it
SMILES,IC50 (Estrogen receptor [1]),GI50 (MCF7 [2]),GI50 (MCF7 [3]),IC50 (Estrogen receptor [8]),IC50 (Estrogen receptor [9]),IC50 (Estrogen receptor [10]),further results
Oc1cccc(CN(CC2(c3ccccc3F)CCCC2)c2ccc(OCCN3CCCCC3)cc2)c1Cl,8 nM,> 10000 nM,68 nM,,,,DC50 (Estrogen receptor [4]): 15 nM; Activity [5]: 70%
C[C@]12CC[C@@H]3c4ccc(O)cc4C[C@@H](CCCCCCCCC[S+]([O-])CCCC(F)(F)C(F)(F)F)[C@H]3[C@@H]1CC[C@@H]2O (stereo partly drawn) [FULVESTRANT],,,,,,,inhibition in vivo at 3 mg/kg (MCF7 [6]): 91.6%; Activity [7]: Non-Toxic
Cc1ncsc1-c1ccc(CNC(=O)N2C[C@H](O)CC2C(=O)[C@H](NC(=O)C2(F)CC2)C(C)(C)C)c(OCCOCc2cn(CCOc3ccc(Cn4c(-c5ccc(O)cc5)c(C)c5cc(O)ccc54)cc3)nn2)c1 (stereo partly drawn),5.3 nM,> 10000 nM,34 nM,52 nM,14 nM,29 nM,DC50 (Estrogen receptor [11]): 27 nM
Cc1ncsc1-c1ccc([C@H](C)NC(=O)[C@@H]2C[C@@H](O)CN2C(=O)[C@H](NC(=O)COCc2cn(CCOc3ccc(N(Cc4cccc(O)c4Cl)CC4(c5ccccc5F)CCCC4)cc3)nn2)C(C)(C)C)cc1,17 nM,> 10000 nM,165 nM,332 nM,170 nM,269 nM,DC50 (Estrogen receptor [11]): 4.2 nM; solubility [12]: < 0.2 µM; Papp A→B [13]: < 0.1 ×10⁻⁶ cm/s; fraction unbound [14]: < 0.004; microsomal CLint [15]: 31 µL/min/mg; microsomal CLint [16]: 199 µL/min/mg; clearance [17]: 20 mL/min/kg; Vd [18]: 1.24 L/kg; half-life [19]: 2.7 h; Cmax [20]: 1500 nM; AUC(0-inf) [21]: 9.8 µM·h; half-life [22]: 21 h; bioavailability [23]: 83%
Oc1cccc(CN(CCCN2CCCCC2)CC2(c3ccccc3F)CCCC2)c1Cl,960 nM,,,,,,
Oc1cccc(CN(CCN2CCCCC2)CC2(c3ccccc3F)CCCC2)c1Cl,> 10000 nM,,,,,,
CN(Cc1cccc(O)c1Cl)CC1(c2ccccc2F)CCCC1,15 nM,550 nM,> 10000 nM,8.1 nM,21 nM,7.2 nM,
Oc1cccc(CN(CCOCCN2CCCCC2)CC2(c3ccccc3F)CCCC2)c1Cl,83 nM,> 10000 nM,3100 nM,,,,
Oc1cccc(CN(CC2(c3ccccc3F)CCCC2)c2ccccc2)c1Cl,15 nM,< 5 nM,> 10000 nM,,,,
CN[C@H](C)C(=O)N[C@H](C(=O)N1CCC[C@H]1c1nc(C(=O)c2ccc(F)cc2)cs1)C1CCN(C(=O)COCCOCc2cn(CCOc3ccc(Cn4c(-c5ccc(O)cc5)c(C)c5cc(O)ccc54)cc3)nn2)CC1,52 nM,,> 10000 nM,,,,DC50 (Estrogen receptor [24]): > 10000 nM; GI50 (MCF7 [25]): > 10000 nM
CN(Cc1cccc(O)c1Cl)CC1(c2ccc(OCCN3CCCCC3)cc2F)CCCC1,62 nM,< 5 nM,> 10000 nM,,,,
CN(Cc1cccc(O)c1Cl)C(C1CCCC1)C(F)(F)F (stereo not drawn),71 nM,460 nM,> 10000 nM,24 nM,110 nM,45 nM,
Cc1ncsc1-c1ccc([C@H](C)NC(=O)[C@@H]2C[C@@H](O)CN2C(=O)[C@@H](NC(=O)COCCOCc2cn(CCOc3ccc(Cn4c(-c5ccc(O)cc5)c(C)c5cc(O)ccc54)cc3)nn2)C(C)(C)C)cc1,22 nM,> 10000 nM,335 nM,38 nM,18 nM,27 nM,DC50 (Estrogen receptor [4]): 20 nM
Cc1ncsc1-c1ccc([C@H](C)NC(=O)[C@@H]2C[C@@H](O)CN2C(=O)[C@@H](NC(=O)COCCOCCOCc2cn(CCOc3ccc(Cn4c(-c5ccc(O)cc5)c(C)c5cc(O)ccc54)cc3)nn2)C(C)(C)C)cc1,22 nM,> 10000 nM,211 nM,15 nM,6 nM,9.3 nM,DC50 (Estrogen receptor [4]): 9 nM
Cc1ncsc1-c1ccc([C@H](C)NC(=O)[C@@H]2C[C@@H](O)CN2C(=O)[C@@H](NC(=O)COCc2cn(CCOc3ccc(Cn4c(-c5ccc(O)cc5)c(C)c5cc(O)ccc54)cc3)nn2)C(C)(C)C)cc1,11 nM,> 10000 nM,247 nM,8.1 nM,21 nM,287 nM,DC50 (Estrogen receptor [4]): 20 nM
Cc1c(-c2ccc(O)cc2)n(Cc2ccc(OCCn3cc(COCCOc4cccc5c4C(=O)N(C4CCC(=O)NC4=O)C5=O)nn3)cc2)c2ccc(O)cc12 (stereo not drawn),1.6 nM,> 10000 nM,3250 nM,3.2 nM,2.1 nM,4.7 nM,DC50 (Estrogen receptor [4]): 2500 nM
CN[C@@H](C)C(=O)N[C@H](C(=O)N1CCC[C@H]1c1nc(C(=O)c2cccc(OCCOCc3cn(CCOc4ccc(Cn5c(-c6ccc(O)cc6)c(C)c6cc(O)ccc65)cc4)nn3)c2)cs1)C1CCCCC1,7.3 nM,> 10000 nM,51 nM,61 nM,24 nM,40 nM,DC50 (Estrogen receptor [11]): 174 nM
CN(Cc1cccc(O)c1Cl)CC1(c2ccccc2OCCN2CCCCC2)CCCC1,> 10000 nM,> 10000 nM,3140 nM,,,,
